Assay outcomes from PubChem.
Rows were chosen to be rich in hits. Some 4.3% of all compounds tested hit in one or more screens of this group.
NF-kB neuron act – compounds increasing NF-kB expression in human neuronal cells; 190,000 tested, 1.6% active; fold change at 12.5 µM; NF-kB reporter expression; active compounds read high; in the data active means fold change above about 3.3
APP 5'UTR act – APP 5'UTR luciferase reporter activation | SH-SY5Y APP 5'UTR luciferase reporter, luminescence; zero percent = DMSO vehicle wells | AID 1276 | activation, % at 2 µM | 190,000 tested, 1% active;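 active means activation above a set limit, based on mean plus 3 SD of controls, cut at about 140% in these data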
STAT1 act – STAT1 signaling activation | activation (% of control), % at 5.5 µM | NIH 3T3 STAT1-luciferase reporter, IFN-gamma, luminescence; 100% = IFN-gamma alone, no compound | 200,000 tested, 2.6% active;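 active means activation above the screen-wide mean activation plus 3 SD, cut at about 130% in these data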;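 further: raw ratio to IFN-gamma control signal so 100% means no change and 0% no light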
FLuc stim CS – affects firefly luciferase, flagging false hits in luciferase stimulation screens; P08659; ATPlite luciferase biochemical, luminescence, 10 min; 0 = ATP-free wells, 1 = DMSO control; activation factor at 10 µM; 200,000 tested, under 10 active; AID 1027;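 active means luciferase activation factor, scaled between plate controls, of at least 2 with compound at 10 µM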
Target sequence (P08659 whole entry, looked up): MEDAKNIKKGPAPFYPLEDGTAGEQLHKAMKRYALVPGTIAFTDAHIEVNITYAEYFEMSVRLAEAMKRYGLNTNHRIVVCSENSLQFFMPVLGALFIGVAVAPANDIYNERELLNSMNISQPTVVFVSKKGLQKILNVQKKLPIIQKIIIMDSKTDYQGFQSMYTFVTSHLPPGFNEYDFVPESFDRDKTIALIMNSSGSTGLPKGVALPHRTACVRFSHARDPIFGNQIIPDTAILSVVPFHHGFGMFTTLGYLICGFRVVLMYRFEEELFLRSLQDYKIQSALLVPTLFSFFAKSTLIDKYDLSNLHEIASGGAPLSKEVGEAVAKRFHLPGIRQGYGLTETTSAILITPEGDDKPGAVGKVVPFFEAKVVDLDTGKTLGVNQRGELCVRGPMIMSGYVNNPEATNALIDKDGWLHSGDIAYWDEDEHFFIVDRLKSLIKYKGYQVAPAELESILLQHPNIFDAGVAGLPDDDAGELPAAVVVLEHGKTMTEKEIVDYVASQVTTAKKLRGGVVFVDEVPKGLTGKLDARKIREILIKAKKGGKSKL
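Material: luciferase plus luciferin reagent, cell-free. Medium: PBS buffer for ATP. Also added: ATP substrate, dispensed from a 10.24 µM working solution in PBS. Doses: test compounds dosed from 2 mM stocks in 100% DMSO. Incubation: 10 min post-reagent at room temperature. Technique: light output (luminescence). Read-out basis: luminescence gain marking luciferase activators.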
FLuc inhib CS – counter-screen for luciferase assay inhibitors: firefly luciferase inhibition; P08659; ATPLite firefly luciferase biochemical luminescence, 10 min; 200,000 tested, 1.5% active; AID 1006; inhibition, % at 10 µM;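 active means inhibition above about 50% when tested at 10 µM, limit read from the data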
An asterisk follows results filed as active; / = no result given.

SMILES | NF-kB neuron act | APP 5'UTR act | STAT1 act | FLuc stim CS | FLuc inhib CS
CC(C)c1ccc(N(CC(=O)NCC2CCCO2)C(=O)Cn2nnc(-c3cccs3)n2)cc1 (stereo not drawn) | 1.1 | -11 | 103 | 1.1 | -9
CC(/C=C/c1ccccc1)=N/O | 1.2 | 13 | 107 | 1 | 4
Cc1ccc(NC(=S)N/N=C2\CCCCC2C)cc1 (stereo not drawn) | 1.1 | 31 | 107 | 1.1 | -7
Cc1c(/C(O)=C2/C(=O)C(=O)N(Cc3cccnc3)C2c2cccs2)cnn1-c1ccccc1 (stereo not drawn) | 0.5 | 141* | 141* | 1 | 2
Cc1cc2nc(-c3ccc(SCc4ccccn4)nc3)[nH]c2cc1C | 2 | 49 | 135* | 0.8 | 18
Cn1c(N=Nc2ccccc2)nc2ccccc21 | 3.6* | 180* | 131* | 0 | 95*
Cc1ccc(S(=O)(=O)n2[nH]c(=O)c(CCO)c2C)cc1 | 0.96 | 8 | 99 | 1 | -2
COc1ccccc1OCCCC(=O)Nc1nccs1 | 1.6 | 75 | 134* | 0.8 | 15
CC(C)c1ccccc1NC(=O)C1CN(S(=O)(=O)c2ccccc2)CCN1S(=O)(=O)c1ccccc1 (stereo not drawn) | 0.65 | 9 | 106 | 1 | -3
CN(Cc1cccnc1)Cc1cn(Cc2ccccc2)nc1-c1ccc2c(c1)OCO2 | 0.84 | 2 | 91 | 1 | -2
O=C(NCCOc1ccccc1F)c1cc(F)c(F)cc1Cl | 3.2 | 124 | 134* | 0.9 | 10
CCC(=O)N1CCN(c2ccc(NC(=O)c3ccc([N+](=O)[O-])o3)cc2Cl)CC1 | 0.24 | -92 | 130* | 1 | -4
O=C(/C=C/c1ccccc1[N+](=O)[O-])Nc1ccccc1 | 8.3* | 172* | 128 | 0.5 | 50*
Cc1nc(NC(=O)/C=C/c2ccco2)sc1C | 2.3 | 96 | 144* | 0.7 | 34
CCOC(=O)c1c(C)[nH]c(C(=O)Nc2ccc(NC(C)=O)cc2)c1C | 0.94 | -13 | 86 | 1.1 | -8
CC(/C=N/NC(=O)c1cccs1)=C\c1ccccc1 | 8.5* | 188* | 134* | 0.2 | 76*
CCOC(=O)c1cc(-c2ccccc2)sc1NC(=O)C(C)OC(=O)c1cccnc1OCC (stereo not drawn) | 1.2 | 7 | 92 | 1 | -3
Cn1c(=N)n(CC(=O)c2ccc(Br)s2)c2ccccc21 | 3.1 | 197* | 146* | 1.1 | -5
O=C1c2ccccc2C(=O)C1c1ccncc1 | 3.8* | 95 | 127 | 0.2 | 80*
CCOC(=O)NN1C(=O)c2ccccc2NC1c1ccc(OC)cc1OC (stereo not drawn) | 0.92 | -15 | 100 | 1 | -3
Cc1ccc(NC(=O)c2cccc(Cl)c2)nc1 | 1.6 | 10 | 113 | 0.9 | 6
COc1cccc(/C=N/N2CCN(c3ccccc3OC)CC2)c1 | 1.9 | 32 | 135* | 0.9 | 12
NNC(=O)/C=C/c1ccc(Cl)cc1Cl | 1.2 | -3 | 89 | 0.9 | 11
O=C(Nc1ccccc1)Nc1ccc(C(=O)N2CCOCC2)cc1 | 1.4 | 55 | 113 | 0.4 | 55*
CCOc1ccc2nc(N3C(=O)/C(=C/c4ccccc4)NC3=S)sc2c1 | 1.9 | 37 | 137* | 0.6 | 39
SMILES | NF-kB neuron act | APP 5'UTR act | STAT1 act | FLuc stim CS | FLuc inhib CS
CC(NC(=O)C1CCC(CNS(=O)(=O)c2ccccc2)CC1)c1ccc2c(c1)OCCO2 (stereo not drawn) | 0.83 | -8 | 89 | 1 | -2
CC1=NN(c2nc3ccccc3[nH]2)C(=O)/C1=C/N(C)C | 0.85 | 28 | 61 | 0.1 | 94*
Cc1ccnc(N(C(=O)c2cccs2)C(=O)c2cccs2)c1 | 2.3 | 68 | 128 | 0.7 | 35
CN(c1ccccc1)S(=O)(=O)c1cccc(NC(=O)CC(C)(C)C)c1 | 1 | 7 | 103 | 1 | -3
O=C(CC(Nc1ccc(Cl)cc1)C(=O)O)c1ccccc1 (stereo not drawn) | 2.4 | 209* | 147* | 0.3 | 69*
CCOc1cc(/C=N/O)ccc1OCc1ccc(F)cc1 | 1.4 | -17 | 104 | 1.1 | -5
CCOC(=O)c1sc2nc(NC(=O)C3CC3)sc2c1C | 1.5 | 14 | 110 | 1 | -2
CC1=CC(C)C2COC(c3ccc[n+](C)c3)C1C2C (stereo not drawn) | 0.88 | 3 | 102 | 1.1 | -5
COc1ccc(/C=C/C(=O)c2ccc[nH]2)cc1OC | 2.6 | 53 | 130* | 0.7 | 27
CCOc1ccc(OCC(=O)Nc2nccs2)cc1 | 2.6 | 157* | 43 | 0.2 | 83*
